The values below come from publication PMC9091711 (RSC Advances, 2018).

Structures are written as SMILES.

The subject of data set [1] is caspase-3. The experiment in a line: Active caspase-3 expression by flow cytometry. The format is cell-based, human. The conditions noted are these: Jurkat cells, 24 h, 4a at IC50 concentration. In short, it runs like this: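 Jurkat cells were seeded at 1 × 10^6 cells per well and left 12 h, then exposed to the test compound for 24 h. Cells were harvested, fixed in 70% ice-cold ethanol at −20 °C for 30 min, and washed twice with PBS. They were stained with FITC anti-active caspase-3 antibody for 60 min at room temperature in the dark, washed, resuspended in PBS and analysed by flow cytometry.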

The subject of data set [2] is Jurkat cells. The experiment in a line: Annexin V-FITC/PI apoptosis assay by flow cytometry. The conditions noted are these: 24 h, 4a at IC50 concentration. It is filed as cell-based, human.
For data set [3] the following is noted: cited from earlier work.

Take `CC[C@@]1(O)C(=O)OCc2c1cc1n(c2=O)Cc2cc3ccccc3nc2-1` [CPT, camptothecin]: the “Active caspase-3 expression (M2, apoptotic cells)” value in data set [1] was over 54%. In addition, in data set [2], the “Apoptotic dying cells (M2, Annexin-V-FITC fluorescence intensity)” value stood at 68%. The “Cells in late stage apoptosis” value in data set [2] (Annexin V-FITC/PI) came to 14%.

For the molecule `CC(C)(C)C[C@@H]1N[C@@H](C(=O)N[C@H]2CC[C@H](O)CC2)[C@H](c2cccc(Cl)c2F)[C@]12C(=O)Nc1cc(Cl)ccc12` [MI-773], the Stability in solution entry in data set [3] was “low stability in solution”.
